According to publication PMC7271564 (Haematologica, 2019):
“Also recorded” adds a separate entry of the source.

What was measured:
[1] = tested on: CD19+/B cells; assay: High throughput no-wash flow cytometry; type: cell-based, human; details: for sensitivity compared to other cell types, in words: B cells, three healthy PB samples, 71-drug screen
[2] = tested on: monocytes (CD14+); assay: HTFC drug sensitivity assay, monocytes; type: cell-based, human; details: for response of monocytes, in words: mean of 16 samples (3 healthy, 3 AML, 10 MM), Cohort I
Summary of the method: (§1)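 Three healthy PB samples were screened ex vivo with 71 compounds at 5 concentrations in 384-well plates. The assay was a no-wash multiplexed flow cytometry run on an iQue Screener PLUS. Six subsets were gated by surface antigen: CD19+, CD56+, CD3+CD4+, CD3+CD8+, CD3+CD56+ and CD14+. Cell counts per subset gave dose–response curves, and DSS was derived from these.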

[3] = tested on: CD56+/NK cells; assay: HTFC drug sensitivity assay, NK cells; type: cell-based, human; details: for sensitivity compared to other cell types, in words: NK cells, three healthy PB samples, 71-drug screen
Summary of the method: as §1

[4] = tested on: CD138+CD38- plasma cells; assay: HTFC drug sensitivity assay, plasma cell subset; type: cell-based, human; details: CD138+CD38- plasma cells compared to CD138+CD38+ or other cells, MM samples
Summary of the method: (§2)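 Cohort I comprised 16 samples: 3 healthy PB, 3 AML and 10 MM. Samples were tested in 96-well plates against six compounds by no-wash high-throughput flow cytometry (iQue Screener PLUS). Two antibody panels defined up to ten subsets, including CD138+CD38± plasma cells and CD34+CD38± progenitors. Per-population cell counts gave dose–response curves, from which DSS and IC50 were derived. Results were shown as mean±SEM per disease group.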

[5] = tested on: CD34+CD38- cells (HSC); assay: HTFC drug sensitivity assay, hematopoietic stem cells; type: cell-based, human; details: CD34+CD38- cells from healthy donors (BM, n=2)
[6] = tested on: CD34+CD38+ cells (CPC/blast); assay: HTFC drug sensitivity assay, progenitor/blast cells; type: cell-based; details: Homo sapiens
[7] = tested on: T-cell malignancies (primary samples); assay: CellTiter-Glo viability assay; type: cell-based, human; details: similar to healthy T cells
Summary of the method: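 Primary BM aspirates from leukemia patients (Cohort III, n=281 total), with T-PLL samples tested as enriched CD8+ cells, were exposed to the drug panel. The endpoint was CellTiter-Glo luminescent viability. Luminescence was fitted to dose–response curves, from which a drug sensitivity score (DSS) was calculated. Comparison was against bead-enriched healthy BM CD3+ cells.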

[8] = tested on: T-cell subsets (CD3+); assay: HTFC drug sensitivity assay, T-cell subsets; type: cell-based, human
Summary of the method: as §2

**Q.** Which “sensitivity compared to other cell types, in words” value [1] does the source give for C[C@@H]1C[C@H]2[C@@H]3CCC4=CC(=O)C=C[C@]4(C)[C@@]3(F)[C@@H](O)C[C@]2(C)[C@@]1(O)C(=O)CO [dexamethasone] here?
**A.** higher sensitivity

**Q.** And the “effect on cell count, in words” value ([1]; CD19+ cells, Cohort I samples)?
**A.** depleted

**Q.** What about the “effect on CD14+ cell count, in words” value ([2]; Cohort I samples) of the same compound?
**A.** dose-dependent increase

**Q.** What about the “response of monocytes, in words” value [2] of the same compound?
**A.** resistant

**Q.** What about the “effect on cell count, in words” value ([3]; CD56+ cells, Cohort I samples) of the same compound?
**A.** depleted

**Q.** And the “sensitivity compared to other cell types, in words” value [3]?
**A.** higher sensitivity

**Q.** What does the source list for CC1(C)CCC(CN2CCN(c3ccc(C(=O)NS(=O)(=O)c4ccc(NCC5CCOCC5)c([N+](=O)[O-])c4)c(Oc4cnc5[nH]ccc5c4)c3)CC2)=C(c2ccc(Cl)cc2)C1 [venetoclax]?
**A.** sensitivity compared to other cell types, in words [1]: higher sensitivity; response of monocytes, in words [2]: resistant; sensitivity compared to other cell types, in words [3]: higher sensitivity

**Q.** Which “response of monocytes, in words” value [2] does the source give for CC1(C)CCC(c2ccc(Cl)cc2)=C(CN2CCN(c3ccc(C(=O)NS(=O)(=O)c4ccc(N[C@H](CCN5CCOCC5)CSc5ccccc5)c(S(=O)(=O)C(F)(F)F)c4)cc3)CC2)C1 [navitoclax] here?
**A.** resistant

**Q.** How did the “drug response profile (DSS clustering), in words” value ([2]; monocytes, three healthy PB samples, 71-drug screen) turn out when Cc1nc(Nc2ncc(C(=O)Nc3c(C)cccc3Cl)s2)cc(N2CCN(CCO)CC2)n1 [dasatinib] was run?
**A.** selective sensitivity

**Q.** CC(C)C[C@H](NC(=O)[C@H](Cc1ccccc1)NC(=O)c1cnccn1)B(O)O [bortezomib] was tested. Which “ex vivo response, in words” value [4] did it give?
**A.** resistant

**Q.** How did the “sensitivity, in words” value [5] turn out when CO[C@@H]1[C@H](N(C)C(=O)c2ccccc2)C[C@H]2O[C@]1(C)n1c3ccccc3c3c4c(c5c6ccccc6n2c5c31)C(=O)NC4 [midostaurin] was run?
**A.** insensitive; also recorded: no effect

**Q.** What about the “sensitivity compared to other cell types, in words” value [1] of the same compound?
**A.** higher sensitivity

**Q.** What about the IC50 [6] of the same compound?
**A.** 16 nM

**Q.** And the “sensitivity compared to other cell types, in words” value [3]?
**A.** higher sensitivity

**Q.** COc1ncc(-c2ccc3nccc(-c4ccnnc4)c3c2)cc1NS(=O)(=O)c1ccc(F)cc1F [omipalisib] was tested. Which “response (DSS), in words” value [7] did it give?
**A.** no response

**Q.** What about the “sensitivity, in words” value ([8]; T-cell subsets, Cohort I samples) of the same compound?
**A.** insensitive

**Q.** And the “effect on CD3+ cell count, in words” value ([8]; at concentrations of 10 and 100 nM)?
**A.** increase
